We go through two compounds from ChEMBL document CHEMBL4376860, “Discovery of Novel Dual Poly(ADP-ribose)polymerase and Phosphoinositide 3-Kinase Inhibitors as a Promising Strategy for Cancer Therapy” (J Med Chem, 2020).

The subject of series [1] is MDA-MB-468. Kind of series: Inhibition of PI3K in human MDA-MB-468 cells assessed as reduction in BRCA2 mRNA level at 1 uM in presence of PARP inhibitor olaparib by Trizol reagent-based RT-PCR analysis. Format: cell-based. The method in brief: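 Total RNA from treated MDA-MB-468 cells extracted with TRIzol. BRCA1 or BRCA2 mRNA quantified by real-time PCR with GAPDH as internal control. Results given as fold change relative to the internal control. Mean ± SD of three independent experiments.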

Series [2] concerns MDA-MB-468. Kind of series: Inhibition of PI3K in human MDA-MB-468 cells assessed as reduction in RAD51 foci formation at 1 uM measured after 72 hrs in presence of PARP inhibitor olaparib by DAPI staining based immunofluorescence microscopic analysis. Format: cell-based. The method in brief:
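RAD51 foci in MDA-MB-468 cells on coverslips after 72 h drug exposure. Cells fixed (3% formaldehyde), permeabilized (0.1% Triton X-100), blocked in 10% FBS/PBS, incubated overnight at 4 °C with rabbit anti-RAD51 polyclonal, then secondary antibody plus DAPI. Foci and percent positive cells (>5 foci per cell) counted from about 200 cells. Mean ± SD of three independent experiments.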

Series [3] deals with MDA-MB-468. Kind of series: Induction of apoptosis in human MDA-MB-468 cells assessed as viable cells at 1 uM measured after 72 hrs in presence of PARP inhibitor olaparib by Annexin V-FITC/propidium iodide staining based flow cytometry (reference value: 95.2%). Format: functional. The following applies: MDA-MB-468, 72 h, read-out: Activity. Background: A flow cytometer gives signals particle by particle.

The next series concerns HCT-116. Kind of series: cells. The following applies: Homo sapiens, HCT-116, 168 h, read-out: pIC50 (converted).
In series [4] the test system is MDA-MB-468. The experiment in a line: cells. The following applies: Homo sapiens, MDA-MB-468, 168 h, read-out: pIC50 (converted).
The subject of a further series is BXPC-3. Kind of series: cells. The following applies: Homo sapiens, BXPC-3, 168 h, read-out: pIC50 (converted).
Another series deals with A2780. The experiment in a line: cells. The following applies: Homo sapiens, A2780, 168 h, read-out: pIC50 (converted).
The test system of another series is Jurkat. The experiment in a line: cells. The following applies: Homo sapiens, 168 h, read-out: pIC50 (converted).
Series [5] deals with Phosphatidylinositol 4,5-bisphosphate 3-kinase catalytic subunit alpha isoform (Homo sapiens, UniProt P42336). Kind of series: Inhibition of PI3Kalpha (unknown origin) using PIP2 as substrate measured after 1 hr by ADP-glo plus luminescence assay. Background: ADP-Glo turns the ADP formed in a reaction into a luminescent signal.
Phosphatidylinositol 4,5-bisphosphate 3-kinase catalytic subunit alpha isoform, sequence (P42336 whole entry, canonical isoform): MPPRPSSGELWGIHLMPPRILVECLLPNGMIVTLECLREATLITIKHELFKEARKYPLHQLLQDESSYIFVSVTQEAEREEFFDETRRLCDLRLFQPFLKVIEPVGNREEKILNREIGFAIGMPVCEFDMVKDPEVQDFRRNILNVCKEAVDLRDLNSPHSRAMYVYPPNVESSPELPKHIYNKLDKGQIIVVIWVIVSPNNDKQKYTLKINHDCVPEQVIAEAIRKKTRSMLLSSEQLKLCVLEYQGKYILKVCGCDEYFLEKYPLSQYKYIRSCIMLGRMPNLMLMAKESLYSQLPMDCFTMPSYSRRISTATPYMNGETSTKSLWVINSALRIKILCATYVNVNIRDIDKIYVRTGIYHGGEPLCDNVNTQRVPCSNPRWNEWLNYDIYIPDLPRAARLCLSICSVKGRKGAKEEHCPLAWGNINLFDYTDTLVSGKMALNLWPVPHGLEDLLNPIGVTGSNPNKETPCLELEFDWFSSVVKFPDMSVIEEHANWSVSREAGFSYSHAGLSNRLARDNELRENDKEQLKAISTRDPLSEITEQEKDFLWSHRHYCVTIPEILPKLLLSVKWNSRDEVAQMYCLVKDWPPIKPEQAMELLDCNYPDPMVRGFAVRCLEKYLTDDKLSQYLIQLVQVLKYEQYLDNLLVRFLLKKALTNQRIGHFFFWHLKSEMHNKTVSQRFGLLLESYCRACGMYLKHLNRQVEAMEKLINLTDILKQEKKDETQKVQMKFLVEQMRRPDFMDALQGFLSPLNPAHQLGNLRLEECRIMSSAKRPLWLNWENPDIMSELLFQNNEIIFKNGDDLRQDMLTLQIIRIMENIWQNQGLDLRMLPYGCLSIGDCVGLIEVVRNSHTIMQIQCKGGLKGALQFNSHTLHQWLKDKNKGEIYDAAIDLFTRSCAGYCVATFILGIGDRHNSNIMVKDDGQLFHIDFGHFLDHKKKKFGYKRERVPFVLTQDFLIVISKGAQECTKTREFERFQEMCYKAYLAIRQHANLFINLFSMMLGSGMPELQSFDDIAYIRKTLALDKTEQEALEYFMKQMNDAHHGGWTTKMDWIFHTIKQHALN
A further series has as its system HCC1937. Kind of series: Potency index, ratio of BKM120 IC50 to test compound IC50 for antiproliferative activity against human HCC1937 cells. The format is functional.
For series [6], the system named is MDA-MB-468. Kind of series: Activation of ERK in human MDA-MB-468 cells assessed as increase in ERK autophosphorylation at T202 residue at 1 uM measured after 6 to 72 hrs by Western blot analysis. Format: cell-based. The method in brief:
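MDA-MB-468 cells seeded in six-well plates, incubated overnight, then treated for 6 h, with 1‰ (v/v) DMSO medium as control. Lysates cleared at 4 °C, protein quantified by BCA, resolved by 8-12% SDS-PAGE and transferred to PVDF. Membranes blocked in 5% BSA/TBST, probed with primary antibodies (pERK-Thr202, total ERK, cleaved PARP, β-actin) and HRP secondary. ECL detection, band densitometry.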
In general terms: Immunoblotting shows a protein as a band on a membrane.

Series [7] concerns MDA-MB-468. The experiment in a line: Induction of apoptosis in human MDA-MB-468 cells assessed as increase in cleaved PARP level at 1 uM […] by Western blot analysis. The format is functional, cell-based.
The subject of series [8] is MDA-MB-468. Kind of series: Antitumor activity against human MDA-MB-468 cells xenografted in BALB/c mouse assessed as tumor growth inhibition at 50 mg/kg, ip administered every 2 days for 34 days and measured at 2 days interval during compound dosing relative to control. The following applies: MDA-MB-468, ip, read-out: TGI. Format: functional.
Series [9] in a line: Toxicity in BALB/c mouse xenografted with human MDA-MB-468 cells assessed as mortality at 50 mg/kg, ip administered every 2 days for 34 days. The format is organism-based. The following applies: in vivo. The method, boiled down: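 Nude mice bearing subcutaneous right-flank MDA-MB-468 tumours (2 × 10^6 exponential-phase cells implanted). Randomised at about 100 mm³ tumour volume; 6 mice per group. Dosed ip every 2 days for 34 days. Vehicle controls received PBS with 5% DMSO. Body weight and tumour size recorded every 2 days; tumour volume calculated as ab²/2 from caliper diameters.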

Series [10] has as its system Mus musculus. Kind of series: In vivo inhibition of PI3K in BALB/c mouse xenografted with human MDA-MB-468 cells assessed as reduction in pS6 phosphorylation at S240 residue at 50 mg/kg, ip administered every 2 days for 34 days measured post-last dose by Western blot analysis. The format is functional, organism-based.
The test system of series [11] is Mus musculus. The experiment in a line: In vivo inhibition of PI3K in BALB/c mouse xenografted with human MDA-MB-468 cells assessed as reduction in BRCA1 expression at 50 mg/kg, ip administered every 2 days for 34 days measured post-last dose by Western blot analysis. Format: functional, organism-based.
Series [12] has as its system Mus musculus. The experiment in a line: In vivo inhibition of PI3K in BALB/c mouse xenografted with human MDA-MB-468 cells assessed as reduction in BRCA2 expression at 50 mg/kg, ip administered every 2 days for 34 days measured post-last dose by Western blot analysis. Format: functional, organism-based.

Activity calls are given as the source filed them. The calls are words filed in the database; no cut-off is given here.

On to `Nc1cc(C(F)(F)F)c(-c2cc(N3CCOCC3)nc(N3CCOCC3)n2)cn1` [BUPARLISIB], for which the inhibition result in the series on MDA-MB-468 [1] and in the series with MDA-MB-468 [2] was “Active” each time. Further, the viability at 1 µM in the series on MDA-MB-468 [3] stood at 81.5%. For the same compound, the IC50 is 1230 nM in the series with HCT-116; 1290 nM with MDA-MB-468 [4]; 2450 nM with BXPC-3; 347 nM in the series on A2780; 1290 nM in the series on Jurkat.
With `Nc1cc(C(F)(F)F)c(-c2nc3c(c(N4CCOCC4)n2)CCN(C(=O)c2cc(Cc4n[nH]c(=O)c5ccccc45)ccc2F)C3)cn1`, the IC50 in series [5] is 5.62 nM. Further, the “Ratio IC50” value in the series on HCC1937 is on record as “>=4”. Moreover, the result with MDA-MB-468 [6] and in the series with MDA-MB-468 [7] was Active. For the same compound, the inhibition in vivo at 50 mg/kg with MDA-MB-468 [8] was 73.4%. In addition, the Activity entry in series [9] is on record as “Non-Toxic”. Also, the inhibition entry in the series with Mus musculus [10], in the series on Mus musculus [11] and in the series with Mus musculus [12] was “Active” each time.
